Key:
A. thaliana = test: Herbicidal activity assay on soil-grown A. thaliana; type: in vivo, Arabidopsis thaliana; conditions: for pre-emergent inhibition: pre-emergence treatment; for pre-emergent inhibition / post-emergent inhibition: assessed on day 16; for post-emergent inhibition: treatments three and six days after germination
Method in brief: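 Test compounds were applied to A. thaliana across 125 μM–2 mM, either pre-emergence or post-emergence.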

[1] = system: transgenic line of A. thaliana, modified with a synthetic dicamba monooxygenase from Stenotrophomonas maltophilia; test: Dicamba tolerance trait test, dicamba-tolerant transgenic line; type: in vivo, Arabidopsis thaliana; conditions: sprayed at 500 μM, DMOc line
Method in brief: (§1)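 Wild-type plants or a homozygous dicamba-tolerant transgenic line (DMOc) were sprayed with test compound or the parent acid at 500 μM.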

[2] = system: Wild type A. thaliana (WT); test: Dicamba tolerance trait test, wild type plants; type: in vivo, Arabidopsis thaliana; conditions: sprayed at 500 μM
Method in brief: as §1

[3] = HPLC determination of dicamba formation in water; type: physicochemical; conditions: for % Dicamba: integration of dicamba as percentage of all peaks at 220 nm

| % Dicamba ([3]; 1 day) | % Dicamba ([3]; 7 days) | % Dicamba ([3]; 28 days) | relative stability to hydrolysis among glucose isomers 1–5 ([3]; HPLC) | Compound | pre-emergent inhibition (A. thaliana; 125 μM) | post-emergent inhibition (A. thaliana; 125 μM) | post-emergent inhibition (A. thaliana; 500 μM) | pre-emergent inhibition (A. thaliana; 1 mM) | growth effect on dicamba-tolerant transgenic line [1] | growth effect on wild-type [2] | relative post-emergent herbicidal efficacy among conjugates (A. thaliana; post-emergence, comparison between carbohydrate conjugates (Fig. 5)) |
| --- | --- | --- | --- | --- | --- | --- | --- | --- | --- | --- | --- |
| – | – | – | – | COc1c(Cl)ccc(Cl)c1C(=O)O [Dicamba, 3,6-dichloro-2-methoxybenzoic acid] | weak | moderate | strong | strong | no growth symptoms | herbicidal | – |
| 0.1% | 0.1% | 0.5% | most stable | 6-O-dicamba-D-glucose [Compound 2] | – | – | – | – | no growth symptoms | herbicidal | most active |

From article PMC12461606 (RSC Chemical Biology, 2025)
